Reference: ChEMBL document CHEMBL1135936, “6-[2-(Phosphonomethoxy)alkoxy]pyrimidines with antiviral activity” (J Med Chem, 2002)
In brackets after ≈: the same amount, converted by molar mass.

Legend:
[1] = system: CCRF-CEM; experiment: (§1) In vitro cytotoxicity against CCRF-CEM T lymphoblastoid cells; format: functional, Homo sapiens; design: concentration or dose not given beside the values
Summary of the method: (§2)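 Cells were grown for 72 h at a constant compound concentration of 10 µM, then counted. Growth inhibition is given relative to cell counts in control cultures grown in medium without compound. Lines: mouse L1210 and L929, human HeLaS3 and CCRF-CEM.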

[2] = system: CCRF-CEM; experiment: Inhibition of Human immunodeficiency virus (HIV) -1 III B strain induced cytopathicity in CEM cell line; format: functional, cell-based
Summary of the method: (§3)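 CEM cells were infected with 100 CCID50 per mL of HIV-1 (IIIB) or HIV-2 (ROD). Cells were seeded into wells containing dilutions of compound and incubated 4 days at 37 °C. CEM giant cell formation was then examined microscopically.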

[3] = system: CCRF-CEM; experiment: Inhibition of Human immunodeficiency virus (HIV)-2 ROD strain induced cytopathicity in CEM cell line; format: functional, cell-based; summary of the method: as §3
[4] = system: Moloney murine sarcoma virus; experiment: Inhibition of moloney sarcoma virus (MSV) induced cytopathicity in C3H/3T3 embryo fibroblast cells; format: functional, organism-based
Summary of the method: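 C3H/3T3 murine embryo fibroblasts were seeded in 48-well plates and infected 24 h later with 80 focus-forming units of MSV. MSV stock was prepared from tumours in NMRI mice. Virus adsorbed for 10-120 min at 37 °C, then fresh medium with compound dilutions was added. Transformation was examined microscopically after 6 days.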

[5] = system: E6SM; experiment: Inhibition of Herpes simplex virus-1, KOS strain induced cytopathicity in E6SM cell line; format: functional, cell-based; conditions: Homo sapiens
Summary of the method: (§4)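 Inhibition of virus-induced cytopathicity in confluent cell cultures in 96-well plates inoculated with 100 CCID50 of virus; 1 CCID50 is the virus dose infecting 50% of cultures. EC50 is based on reduction of cytopathicity.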

[6] = system: E6SM; experiment: Inhibition of Herpes simplex virus-2 (G strain) induced cytopathicity in E6SM cell line; format: functional, cell-based; conditions: Homo sapiens; summary of the method: as §4
[7] = system: E6SM; experiment: Inhibition of thymidine kinase deficient Herpes simplex virus-1 VMW 1837 strain induced cytopathicity in E6SM cell line; format: functional, cell-based; conditions: Homo sapiens; summary of the method: as §4
[8] = system: Human alphaherpesvirus 3; experiment: Inhibition of Thymidine kinase deficient (TK-) Varicella-Zoster virus (VZV) 07/1 strain induced cytopathicity n HEL cell line; format: functional, organism-based; conditions: Human alphaherpesvirus 3, tk-07, HEL; summary of the method: as §4
[9] = system: HEL; experiment: Inhibition of Thymidine kinase deficient (TK-) Varicella-Zoster virus (VZV) YS/R strain induced cytopathicity in HEL cell line; format: functional, cell-based; conditions: Homo sapiens; summary of the method: as §4
[10] = system: HEL; experiment: Inhibition of Varicella-Zoster virus (VZV) OKA strain induced cytopathicity in HEL cell line; format: functional, cell-based; conditions: Homo sapiens; summary of the method: as §4
[11] = system: HEL; experiment: Inhibition of Varicella-Zoster virus (VZV) YS strain induced cytopathicity in HEL cell line; format: functional, cell-based; conditions: Homo sapiens; summary of the method: as §4
[12] = system: HeLa; experiment: (§5) In vitro cytotoxicity against human cervix carcinoma HeLa S3 cells; format: functional; design: concentration or dose not given beside the values; summary of the method: as §2
[13] = system: L929; experiment: (§6) In vitro cytotoxicity against murine L929 cells; format: functional, Mus musculus; design: concentration or dose not given beside the values; summary of the method: as §2
[14] = system: L1210; experiment: (§7) In vitro cytotoxicity against L1210 mouse leukemia cells; format: functional; design: concentration or dose not given beside the values; summary of the method: as §2
[15] = system: unidentified adenovirus; experiment: In vitro antiadenovirus activity; format: functional, organism-based
Summary of the method: (§8)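 HEL fibroblasts, confluent, infected on day 0 with 100 CCID50 of human adenovirus type 2 or type 3. After 2 h adsorption at 37 °C, virus was removed and replaced by serial compound dilutions. Cytopathic effect was scored microscopically on day 7-10 p.i. to derive EC50 and minimum cytotoxic concentration.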

[16] = system: HEL; experiment: Inhibitory activity against HEL cell proliferation; format: functional, cell-based; conditions: Homo sapiens
[17] = system: unidentified adenovirus; experiment: Effective concentration for the inhibition of adenovirus; format: functional, organism-based; summary of the method: as §8
[18] = system: CCRF-CEM; experiment: as §1; format: functional, Homo sapiens; summary of the method: as §2
[19] = system: HeLa; experiment: as §5; format: functional; summary of the method: as §2
[20] = system: L929; experiment: as §6; format: functional, Mus musculus; summary of the method: as §2
[21] = system: L1210; experiment: as §7; format: functional; summary of the method: as §2

Row | Compound | Control [1] [%] | EC50 [2] [µg/mL] | EC50 [3] [µg/mL] | EC50 [4] [µg/mL] | EC50 [5] [µg/mL] | EC50 [6] [µg/mL] | EC50 [7] [µg/mL] | EC50 [8] [µg/mL] | EC50 [9] [µg/mL] | EC50 [10] [µg/mL] | EC50 [11] [µg/mL] | Control [12] [%] | Control [13] [%] | Control [14] [%] | further results
1 | Nc1cc(SCCOCP(=O)(O)O)nc(N)n1 | 89 | 5.5 (≈ 19.6 µM) | 3 (≈ 10.7 µM) | 1.7 (≈ 6.07 µM) | 29 (≈ 103 µM) | ≥ 80 | 48 (≈ 171 µM) | 20 (≈ 71.4 µM) | 15 (≈ 53.5 µM) | 7.5 (≈ 26.8 µM) | 7 (≈ 25 µM) | 98 | 88 | 83 | EC50 [15]: 78 µg/mL (≈ 278 µM); EC50 [16]: 50 µg/mL (≈ 178 µM)
2 | Nc1nc(OCCOCP(=O)(O)O)cc(OCCOCP(=O)(O)O)n1 | 109 | 57 (≈ 141 µM) | 80 (≈ 198 µM) | 43 (≈ 107 µM) | 240 (≈ 595 µM) | > 400 | 240 (≈ 595 µM) | > 50 | > 50 | 50 (≈ 124 µM) | > 50 | 72 | 56 | 77 | –
3 | Nc1nc(NC2CC2)cc(=O)n1CCOCP(=O)(O)O | – | > 100 | > 100 | – | > 16 | > 16 | > 16 | > 50 | > 50 | > 50 | > 50 | – | – | – | –
4 | Cc1cc(=O)n(CCOCP(=O)(O)O)c(N)n1 | 100 | > 100 | > 100 | 122 (≈ 464 µM) | > 400 | > 400 | > 400 | > 50 | > 50 | > 50 | > 50 | 83 | 81 | 95 | –
5 | Nc1cc(=O)n(CCOCP(=O)(O)O)c(N)n1 | 95 | 80 (≈ 303 µM) | 25 (≈ 94.6 µM) | 2.92 (≈ 11.1 µM) | 240 (≈ 908 µM) | > 400 | > 400 | > 50 | > 50 | 32 (≈ 121 µM) | > 50 | 93 | 96 | 76 | –
6 | Nc1ncnc2c1ncn2C[C@@H](CO)OCP(=O)(O)O | – | – | – | – | – | – | – | – | – | – | – | – | – | – | EC50 [17]: 0.24 µg/mL (≈ 0.792 µM)
7 | Nc1nc(NC2CC2)cc(OCCOCP(=O)(O)O)n1 | – | > 100 | > 100 | > 40 | 240 (≈ 789 µM) | > 80 | 240 (≈ 789 µM) | > 50 | > 50 | > 20 | > 50 | – | – | – | Control [18]: 87%; Control [19]: 88%; Control [20]: 93%; Control [21]: 71%
8 | Nc1cc(O)nc(SCCOCP(=O)(O)O)n1 | – | > 100 | > 100 | 72 (≈ 256 µM) | 240 (≈ 853 µM) | > 400 | > 400 | > 50 | > 50 | > 50 | > 50 | – | – | – | –
9 | Nc1ncnc2c1ncn2CCOCP(=O)(O)O [ADEFOVIR] | – | 1.8 (≈ 6.59 µM) | 2.5 (≈ 9.15 µM) | 0.25 (≈ 0.915 µM) | 7 (≈ 25.6 µM) | 7 (≈ 25.6 µM) | 7 (≈ 25.6 µM) | 10 (≈ 36.6 µM) | 10 (≈ 36.6 µM) | 10 (≈ 36.6 µM) | 10 (≈ 36.6 µM) | – | – | – | –
10 | Nc1cc(=O)n(CCOCP(=O)(O)O)cn1 | 86 | > 100 | > 100 | 138 (≈ 554 µM) | > 400 | > 400 | > 400 | > 50 | > 50 | > 50 | > 50 | 94 | 90 | 98 | –
11 | CN(C)c1cc(OCCOCP(=O)(O)O)nc(N)n1 | 104 | > 100 | > 100 | 133 (≈ 455 µM) | > 400 | > 400 | > 400 | > 50 | > 50 | > 50 | > 50 | 89 | 104 | 88 | –
12 | CN(C)c1cc(=O)n(CCOCP(=O)(O)O)c(N)n1 | 98 | > 100 | > 100 | 105 (≈ 359 µM) | > 80 | > 80 | > 80 | > 50 | > 50 | > 50 | > 50 | 92 | 99 | 90 | –
